PGC1a acetyl inh: PGC1a acetylation modulation, inhibitor mode. U2OS PGC1a acetylation, AlphaScreen anti-acetyl-lysine; with virally co-expressed GCN5 acetyltransferase. inhibition, % at 15.6 µM. actives 0.17% (n = 350,000);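 active = every replicate shows inhibition of at least 40%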
Cneo AK release: Cryptococcus neoformans lysis via adenylate kinase release; C. neoformans lysis, adenylate kinase release luminescence, 4 h; normalised: neutral wells 0, clomiphene wells 100; lysis activity, % at 15 µM; actives 0.2% (n = 360,000); AID 651654;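 active = mean lysis activity across replicates of at least 80%, whatever share of replicates individually reach that level; inactive = mean lysis activity below 80%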
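Material: C. neoformans cells; Schedule: 4 h static compound exposure, 37 °C, read 1 h post-reagent; Measured by: adenylate kinase release luminescence; Read-out: signal increase indicating cell lysis; Controls: Clomiphene as positive lysis control.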
rRNA inh HTS: selective bacterial rRNA inhibition in E. coli | E. coli WT GFP vs humanized-ribosome RFP mutants, fluorescence, 24 h; stronger effect = lower value; DMSO median 0, no signal -100 | GFP signal change (wild-type ribosome), % (no concentration beside the values) | actives 1.6% (n = 350,000);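 active = significant combined selectivity score with lowered wild-type GFP, culture density cut under 30%, mutant RFP and density less affected; inactive = any of these conditions unmet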
PglD DTNB: blocks C. jejuni PglD acetyltransferase activity; purified PglD enzyme, DTNB colorimetric CoA detection; actives 0.098% (n = 360,000); AID 602405; inhibition, % at 12.5 µM; in the data active = inhibition above about 16%, passing the limit was not always enough
FGF22 binding: FGF22 (human) thermal shift binding; actives 1.5% (n = 340,000); recombinant FGF22 thermal shift, SYPRO orange fluorescence; percent of sucrose octasulfate shift, DMSO zero; AID 651658; activity (Tm shift, normalised), % at 9.99 µM;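 active = mean Tm shift, scaled 0 neutral to 100 positive control, at about 1.3% or above, every replicate too, limit read from the data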
Target sequence (Q9HCT0 whole entry, looked up): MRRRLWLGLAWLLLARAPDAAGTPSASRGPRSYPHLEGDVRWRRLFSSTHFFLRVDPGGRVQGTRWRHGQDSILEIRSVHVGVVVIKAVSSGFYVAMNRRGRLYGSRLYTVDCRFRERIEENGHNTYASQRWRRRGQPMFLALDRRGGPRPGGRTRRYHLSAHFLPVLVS
Vif imaging: HIV Vif inhibition; actives 0.35% (n = 340,000); HEK293T cells, Vif self-association by quenched fluorescence, imaging, 24 h; AID 602346; inhibition, % at 7.49 µM; in the data active = inhibition above about 50%, passing the limit was not always enough
Numbers stand for hits; - = inactive; . = no result shown. An excerpt weighted towards active compounds, which were near 2.9% of everything screened.

SMILES	PGC1a acetyl inh	Cneo AK release	rRNA inh HTS	PglD DTNB	FGF22 binding	Vif imaging
O=C(O)c1ccc(-n2[nH]c3c(c2=O)CCCC3)cc1	-	.	-	.	43	-
C[C@H]1CN([C@@H](C)CO)C(=O)c2ccccc2-c2ccccc2CO[C@@H]1CN(C)C(=O)Nc1ccc2c(c1)OCO2	.	.	-	.	.	.
CC(C)(C)NC(=O)C(c1ccc(O)cc1)N(Cc1ccc2c(c1)OCO2)C(=O)CCl (configuration not stated)	-	-	.	-	-	80
O=[N+]([O-])c1cc(-c2nnc(Nc3ccccc3)c3ccccc23)ccc1N1CCOCC1	.	.	-	.	-	.
C=CCNS(=O)(=O)c1cccc2cc(C(=O)O)c(O)cc12	95	-	.	-	.	-
O=C(Cc1ccc(Cl)c(Cl)c1)Nc1cccc2ncccc12	-	.	-	.	43	-
O=C(Cn1c2[n+](c3ccc(C(F)(F)F)cc31)CCCCC2)c1cccc([N+](=O)[O-])c1	.	-	-	-	-	-
O=C(NC(=S)NCc1ccc(Cl)cc1Cl)c1ccco1	.	.	-	.	43	-
CC(C)SCC(=O)Nc1ncc2c(n1)-c1ccccc1CC2	-	.	-	.	44	-
O=C1/C(=C/c2cccnc2)SC(=S)N1Cc1ccco1	-	.	-	.	-	-
CN(C)S(=O)(=O)N1CCN(S(=O)(=O)N2CCOCC2)CC1	-	.	-	.	-	-
COc1cccc(-c2ccc3c(c2)[C@H]2[C@H](CCN2C(=O)C2CCCC2)[C@H](CO)N3)c1	-	.	-	.	.	.
C#CCN([C@H](/C=C/C1CC1)[C@@H](O)Cc1ccccc1)[C@@H]1C(=O)N2[C@@H]1SC(C)(C)[C@@H]2C(=O)OC	-	-	.	.	-	.
N#Cc1ccc(NC(=O)Nc2ccc(Oc3ccc(NC(=O)Nc4ccc(C#N)cc4)cc3)cc2)cc1	-	-	-28	-	-	-
CCCS(=O)(=O)N1CCCC(C(=O)NCCCOC(C)C)C1 (configuration not stated)	64	.	.	.	.	-
CC(=O)c1cccc(NC(=S)NCCc2ccc(F)cc2)c1	.	.	-	.	44	-
COc1ccc(OCC(=O)N2c3ccccc3CC2C)c([N+](=O)[O-])c1 (configuration not stated)	-	-	-24.4	-	-	-
Cc1ccc(S(=O)(=O)N[C@@H]2CC[C@H](CCNC(=O)C3CCCC3)O[C@@H]2CO)cc1	-	86	-	-	-	.
O=C(NC1=NCCS1)c1ccc(Cl)c(S(=O)(=O)N2CCCC2)c1	-	.	-	.	43	-
Nc1cc(Nc2ccc(Br)cc2)nc(N)n1	.	.	-44	.	-	-
CSc1ccc(CN2CCN(Cc3ccccc3)C(CCO)C2)cc1 (configuration not stated)	-	.	-	.	43	-
CCOc1ccc(CN2CCN(Cc3cc4ccccc4[nH]3)CC2CCO)cc1 (configuration not stated)	.	-	.	-	43	-
COc1cccc(S(=O)(=O)N[C@H]2C=C[C@H](CC(=O)NCc3ccncc3)O[C@H]2CO)c1	-	.	-	.	.	.
CC(C)n1c(C(=O)OCC(=O)NCc2ccc3c(c2)OCO3)cc2sccc21	-	-	-25	-	-	.
CCOC(=O)c1sc(NC(C)=O)cc1C	-	-	-	.	-	-
SMILES	PGC1a acetyl inh	Cneo AK release	rRNA inh HTS	PglD DTNB	FGF22 binding	Vif imaging
CNC[C@@H]1Oc2ccc(NC(=O)C3CC3)cc2C(=O)N([C@H](C)CO)C[C@H]1C	-	-	-	-	-	.
CN(C)S(=O)(=O)N1CCCN(S(=O)(=O)N(C)C)CC1	-	-	.	-	.	66
C[C@@H]1CN([C@H](C)CO)C(=O)c2cccc(NC(=O)Nc3ccccc3)c2O[C@@H]1CN(C)C	-	-	-	-	-	.
O=[N+]([O-])c1ccc(O)c(C2=NNC(c3ccccc3F)C2)c1 (configuration not stated)	-	-	-54	-	-	-
COc1ccc(NC(=O)N(C)C[C@H]2OCCCC[C@H](C)Oc3ccc(NS(=O)(=O)c4ccc(C)cc4)cc3C(=O)N([C@H](C)CO)C[C@@H]2C)cc1	-	-	-	-	.	.
COc1ccc2c3c([nH]c2c1)[C@@H](CO)N(C(=O)Nc1ccccc1F)CC31CCN(C(=O)c2ccccc2F)CC1	-	.	-	.	.	.
COc1ccc(-c2[nH]ncc2CNC(C)c2ccccc2Cl)cc1F (configuration not stated)	-	.	-	.	-	-
COc1ccc(-c2cn(CC[C@H]3CC[C@@H](NC(=O)NC(C)C)[C@H](CO)O3)nn2)cc1	-	-	-	-	-	.
Cc1oc2ccc(O)cc2c1C(=O)c1ccc(Cl)cc1	.	-	.	-	.	.
CC(C)(C)c1cc(C(c2cccnc2)N2CCN(CCO)CC2)cc(C(C)(C)C)c1O (configuration not stated)	-	-	-30.1	-	-	-
COc1cc(OC)c(N(C)S(=O)(=O)c2cccc(C(=O)NC3=NCCS3)c2)cc1Cl	-	-	-23	-	-	-
Cc1cc(/C=C2/C(=O)N(C)C(=S)N2C)ccc1N1CCCC1	-	.	-	.	43	-
NC(N)=N/N=C/c1cccc([N+](=O)[O-])c1O	.	.	-	.	43.4	-
COc1ccc(NC(=O)N(C)C[C@@H]2OCc3cn(nn3)CCCC(=O)N([C@@H](C)CO)C[C@@H]2C)c(OC)c1	-	.	-	.	.	.
Cc1ccc(NC2=C/C(=N\S(=O)(=O)c3cccs3)c3ccccc3C2=O)c(C)c1	93	-	.	-	.	-
CC(C)CC#Cc1ccc([C@H]2[C@H](CO)N3C(=O)CN(S(=O)(=O)c4ccccc4)C[C@@H]23)cc1	-	.	-	.	.	.
Nc1nn(-c2ccccc2)c(N)c1N=Nc1ccccc1F	.	.	-37.0	.	-	.
Cc1ccsc1C(=O)OCC(=O)Nc1ccc(Cl)cn1	-	-	-23	-	-	-
C[C@H]1CN([C@@H](C)CO)C(=O)c2cc(C#CCC3CCCC3)cnc2O[C@@H]1CN(C)C(=O)CN(C)C	-	-	-	-	-	.
Cc1noc(C)c1S(=O)(=O)Nc1ccc2c(c1)C(=O)N([C@H](C)CO)C[C@@H](C)[C@H](CN(C)Cc1ccc(C(=O)O)cc1)OCCCC[C@@H](C)O2	-	-	-	-	-	.
O=C1OC(NCc2cccnc2)(c2ccc(Cl)cc2)c2ccccc21 (configuration not stated)	-	.	-35	.	-	-
COc1ccccc1CNC(=O)CSc1ccc(-c2ccccn2)nn1	.	.	-	.	-	-
CC(=O)N1[C@H](CO)[C@@H](c2ccccc2)C12CN(C(=O)CN1CCOCC1)C2	.	.	-	.	.	.
CCCN1C(=O)/C(=C/c2ccc(N3CCCC3)c(C)c2)NC1=S	-	-	.	-	.	147
CCO[C@@H]1OC(C(=O)O)=C[C@H](C2CCCCC2)[C@H]1CCCO	-	-	-	-	-	-
CCc1ccc(/C=N/NC(=O)c2cc(-c3ccncc3)nc3ccccc23)s1	.	.	.	.	.	-
Cc1nnc2ccc(-c3ccc(NS(=O)(=O)c4ccccc4)cc3)nn12	-	-	-	-	-	-
O=C(C[C@@H]1CC[C@H]2[C@@H](COC[C@H](O)CN2Cc2cccc(-c3ccncc3)c2)O1)N1CCN(c2ccccc2)CC1	-	-	-	-	-	.

Bioassay records as filed in PubChem BioAssay.
